ChEMBL document CHEMBL1944553, “Structure-activity relationships of truncated C2- or C8-substituted adenosine derivatives as dual acting A₂A and A₃ adenosine receptor ligands” (J Med Chem, 2012)
pEC50, pKi: −log10 of the molar value.

Legend:
[1] = target: T1, Adenosine receptor A3 (Homo sapiens) (UniProt P0DMS8); test: Partial agonist activity at human recombinant adenosine A3 receptor expressed in CHO cells assessed as inhibition of forskolin-stimulated cAMP production at 10 uM incubated for 30 mins prior to forskolin addition by enzyme immunoassay relative to C1-IB-MECA; type: functional, cell-based
T1 sequence (whole entry): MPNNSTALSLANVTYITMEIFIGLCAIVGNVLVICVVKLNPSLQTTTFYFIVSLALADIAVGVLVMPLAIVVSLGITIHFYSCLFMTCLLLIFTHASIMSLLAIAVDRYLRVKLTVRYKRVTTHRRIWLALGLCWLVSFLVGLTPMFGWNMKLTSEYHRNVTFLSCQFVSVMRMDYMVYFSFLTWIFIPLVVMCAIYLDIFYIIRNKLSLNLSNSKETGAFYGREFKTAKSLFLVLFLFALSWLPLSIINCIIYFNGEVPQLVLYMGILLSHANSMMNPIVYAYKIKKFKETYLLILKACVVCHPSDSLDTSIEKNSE

Rattus norvegicus = test: Antiinflammatory activity in Sprague-Dawley rat assessed as reduction in carrageenan-induced paw edema at 20 mg/kg, ip administered 30 mins before carrageenan challenge measured after 4 hrs by plethysmometer analysis; type: functional; parameters: scale not given: the % may be the effect or the level left; details: route intraperitoneal
Outline: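 Male Sprague-Dawley rats (140–160 g, 5 weeks), acclimatized one week. Compound at 20 mg/kg given ip in 5% cremophor/5% ethanol in PBS; vehicle as control. After 30 min, 0.1 mL 1% carrageenan in saline was injected subplantar into the right hind paw, with saline in the left. Paw volume was read by plethysmometer at 0–24 h, 4 h included. Mean ± SD, ANOVA.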

Adenosine receptor A3 = target: T2, Adenosine receptor A3 (Homo sapiens, UniProt P0DMS8); test: Displacement of [125I]I-AB-MECA from human adenosine A3 receptor expressed in CHO cells after 60 mins by gamma counting; type: cell-based
T2 sequence (P0DMS8 whole entry): T1 sequence (whole entry)
Outline: (§1)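 hA3AR-CHO membranes (20 µg protein) with 0.5 nM [125I]I-AB-MECA and increasing ligand concentrations in 50 mM Tris-HCl pH 7.4, 10 mM MgCl2, 1 mM EDTA; 25 °C, 60 min. Nonspecific binding: 10 µM NECA. Filtered on GF/B, washed three times with ice-cold buffer, gamma-counted.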

Adenosine receptor A2a [2] = target: T3, Adenosine receptor A2a (Homo sapiens, UniProt P29274); test: Displacement of [3H]CGS21680 from human adenosine A2A receptor expressed in HEK293 cells after 60 mins by […]; type: cell-based
Outline: (§2)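 HEK-293 cells stably expressing human A2AAR. Membranes at 20 µg/tube were incubated with [3H]CGS21680 at 25 °C for 60 min in 50 mM Tris-HCl pH 7.4 with 10 mM MgCl2. Nonspecific binding was defined with 10 µM NECA, and reactions were stopped by GF/B filtration.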

[3] = target: T4, Adenosine receptor A1 (Homo sapiens) (UniProt P30542); test: Displacement of [3H]R-PIA from human recombinant adenosine A1 receptor expressed in CHO cells at 10 uM after 60 mins by […]; type: cell-based
T4 sequence (whole entry): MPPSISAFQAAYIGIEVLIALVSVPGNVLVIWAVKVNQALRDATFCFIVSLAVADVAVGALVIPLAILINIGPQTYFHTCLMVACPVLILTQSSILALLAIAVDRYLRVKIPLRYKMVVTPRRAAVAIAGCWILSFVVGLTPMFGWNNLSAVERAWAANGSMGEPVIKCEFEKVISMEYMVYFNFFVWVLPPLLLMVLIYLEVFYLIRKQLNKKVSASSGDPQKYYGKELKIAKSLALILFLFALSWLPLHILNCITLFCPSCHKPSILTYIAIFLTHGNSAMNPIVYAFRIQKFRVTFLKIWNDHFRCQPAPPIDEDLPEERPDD
Outline: (§3)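 Membranes (40 µg/tube) from CHO cells stably expressing human A1AR, incubated with 1 nM [3H]R-PIA at 25 °C for 60 min in 50 mM Tris-HCl pH 7.4 with 10 mM MgCl2. Nonspecific binding set with 10 µM NECA. GF/B filtration.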

Adenosine receptor A2a [4] = target: T3, Adenosine receptor A2a; test: Displacement of [3H]CGS21680 from human adenosine A2A receptor expressed in HEK293 cells at 10 uM after 60 mins by […]; type: cell-based; outline: as §2
[5] = target: T1, Adenosine receptor A3 (Homo sapiens); test: Displacement of [125I]I-AB-MECA from human adenosine A3 receptor expressed in CHO cells at 10 uM after 60 mins by gamma counting; type: cell-based; outline: as §1
Adenosine receptor A1 = target: T5, Adenosine receptor A1 (Homo sapiens, UniProt P30542); test: Displacement of [3H]R-PIA from human recombinant adenosine A1 receptor expressed in CHO cells after 60 mins by […]; type: cell-based; outline: as §3
T5 sequence (P30542 whole entry): T4 sequence (whole entry)

[6] = target: T1, Adenosine receptor A3 (Homo sapiens); test: Competitive antagonist activity at human recombinant adenosine A3 receptor expressed in CHO cells assessed as inhibition of C1-IB-MECA-induced cAMP production preincubated for 30 mins prior to forskolin addition by enzyme immunoassay; type: functional, cell-based
Adenosine receptor A2a [7] = target: T3, Adenosine receptor A2a; test: Agonist activity at human recombinant adenosine A2A receptor expressed in CHO cells assessed as induction of cAMP production after 30 mins by immunoassay; type: functional, cell-based
Adenosine receptor A2a [8] = target: T3, Adenosine receptor A2a; test: Agonist activity at human recombinant adenosine A2A receptor expressed in CHO cells assessed as induction of cAMP production at 10 uM after 30 mins by enzyme immunoassay relative to NECA; type: functional, cell-based
[9] = target: T6, Adenosine receptor A2b (Homo sapiens) (UniProt P29275); test: Agonist activity at human recombinant adenosine A2B receptor expressed in CHO cells assessed as induction of cAMP production at 10 uM after 30 mins by immunoassay relative to NECA; type: functional, cell-based
T6 sequence (whole entry): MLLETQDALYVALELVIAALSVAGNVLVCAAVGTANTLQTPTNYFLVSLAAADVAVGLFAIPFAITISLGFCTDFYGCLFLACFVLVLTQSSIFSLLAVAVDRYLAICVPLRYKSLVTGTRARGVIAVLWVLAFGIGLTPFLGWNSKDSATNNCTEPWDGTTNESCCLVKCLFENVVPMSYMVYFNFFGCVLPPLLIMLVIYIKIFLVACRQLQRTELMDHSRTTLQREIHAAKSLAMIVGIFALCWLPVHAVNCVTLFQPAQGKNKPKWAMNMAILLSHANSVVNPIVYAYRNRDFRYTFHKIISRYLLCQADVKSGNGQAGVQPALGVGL

T3 sequence (P29274 whole entry): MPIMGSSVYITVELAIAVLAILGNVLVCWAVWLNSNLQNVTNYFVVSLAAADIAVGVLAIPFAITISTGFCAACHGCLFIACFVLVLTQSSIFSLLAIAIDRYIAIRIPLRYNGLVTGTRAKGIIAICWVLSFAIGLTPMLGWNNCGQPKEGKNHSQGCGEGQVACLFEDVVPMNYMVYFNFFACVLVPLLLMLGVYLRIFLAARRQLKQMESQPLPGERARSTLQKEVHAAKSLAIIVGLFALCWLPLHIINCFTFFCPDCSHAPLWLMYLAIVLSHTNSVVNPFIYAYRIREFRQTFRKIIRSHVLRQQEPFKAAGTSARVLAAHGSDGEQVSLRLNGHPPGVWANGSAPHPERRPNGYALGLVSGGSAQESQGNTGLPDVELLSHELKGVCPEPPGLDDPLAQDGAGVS

Structure (SMILES) | inhibition [1] [%] | pKi (Adenosine receptor A3) | pKi (Adenosine receptor A2a [2]) | inhibition [3] [%] | inhibition (Adenosine receptor A2a [4]) [%] | other results
CCCCC#Cc1nc(N)c2ncn([C@@H]3SC[C@@H](O)[C@H]3O)c2n1 | 2.8 | – | – | – | – | Activity (Rattus norvegicus): 51.1%
CCCCC#Cc1nc(NCc2cccc(Cl)c2)c2ncn([C@@H]3SC[C@@H](O)[C@H]3O)c2n1 | 47.2 | 7.62 | 5.43 | 25 | – | –
CCCCCCc1nc2c(N)ncnc2n1[C@@H]1OC[C@@H](O)[C@H]1O | 12.9 | – | – | 18.1 | 5.8 | inhibition [5]: 24.7%
CCCCC#Cc1nc(NCc2cccc(Cl)c2)c2ncn([C@@H]3OC[C@@H](O)[C@H]3O)c2n1 | 39.7 | 6.82 | – | 9 | 42 | –
CCCC/C=C/c1nc2c(N)ncnc2n1[C@@H]1OC[C@@H](O)[C@H]1O | 19.5 | 7.03 | – | – | 27.3 | pKi (Adenosine receptor A1): 6.30
COc1ccc2c(c1)c(CC(=O)O)c(C)n2C(=O)c1ccc(Cl)cc1 [INDOMETHACIN] | – | – | – | – | – | Activity (Rattus norvegicus): 49.7%
CCCCCCc1nc(N)c2ncn([C@@H]3OC[C@@H](O)[C@H]3O)c2n1 | 22.3 | – | 5.67 | 10 | – | inhibition [5]: 39%
CCCC/C=C/c1nc(N)c2ncn([C@@H]3SC[C@@H](O)[C@H]3O)c2n1 | 10.7 | – | – | – | – | Kb [6]: 23.9 nM; pEC50 (Adenosine receptor A2a [7]): 7.69; Activity (Adenosine receptor A2a [8]): 109%; Activity [9]: 3.6%
CCCC/C=C/c1nc2c(N)ncnc2n1[C@@H]1SC[C@@H](O)[C@H]1O | 6.1 | – | – | – | – | –
CCCC/C=C/c1nc(N)c2ncn([C@@H]3OC[C@@H](O)[C@H]3O)c2n1 | 42.6 | 6.66 | 6.75 | 31.9 | – | Activity (Adenosine receptor A2a [8]): 83%; Activity [9]: 1.8%
CCCCC#Cc1nc(N)c2ncn([C@@H]3OC[C@@H](O)[C@H]3O)c2n1 | 17.4 | 6.86 | 7.20 | – | – | pKi (Adenosine receptor A1): 6.13; pEC50 (Adenosine receptor A2a [7]): 7.10; Activity (Adenosine receptor A2a [8]): 89.9%; Activity [9]: 1.9%
CCCCC#Cc1nc(NCc2cccc(Br)c2)c2ncn([C@@H]3SC[C@@H](O)[C@H]3O)c2n1 | 25.2 | 7.62 | 5.41 | 12 | – | –
CCCCC#Cc1nc(NCc2cccc(F)c2)c2ncn([C@@H]3OC[C@@H](O)[C@H]3O)c2n1 | 29.5 | 6.24 | – | 9 | 25 | –
CCCCC#Cc1nc2c(N)ncnc2n1[C@@H]1SC[C@@H](O)[C@H]1O | 1.7 | – | – | – | – | Activity [9]: 7%
CCCCC#Cc1nc(NCc2cccc(I)c2)c2ncn([C@@H]3OC[C@@H](O)[C@H]3O)c2n1 | 31.5 | 6.66 | – | 18 | 32 | –
CCCCC#Cc1nc(NCc2cccc(I)c2)c2ncn([C@@H]3SC[C@@H](O)[C@H]3O)c2n1 | 40 | 7.41 | 5.31 | 15 | – | –
CCCCC#Cc1nc(NCc2cccc(F)c2)c2ncn([C@@H]3SC[C@@H](O)[C@H]3O)c2n1 | 47.6 | 6.82 | – | 24 | 46 | –
CCCCC#Cc1nc(NCc2cccc(Br)c2)c2ncn([C@@H]3OC[C@@H](O)[C@H]3O)c2n1 | 37.2 | 7.17 | – | 12 | 27 | –
CCCCC#Cc1nc2c(N)ncnc2n1[C@@H]1OC[C@@H](O)[C@H]1O | 24.5 | 7.50 | – | – | 27.2 | pKi (Adenosine receptor A1): 6.54
